The record followed here is ChEMBL document CHEMBL4673384, “Studying Histone Deacetylase Inhibition and Apoptosis Induction of Psammaplin A Monomers with Modified Thiol Group” (ACS Med Chem Lett, 2021).

Usually IC50 stands for the concentration that inhibits the measured activity by half. A word on the GI50: it is the concentration that inhibits growth by half.

Calls of active or inactive are those of the source. No cut-off for these calls is given here.

In series [1] the test system is HL-60. The experiment in a line: Induction of apoptosis in human HL-60 cells assessed as necrotic cells at 2 uM incubated for 24 hrs by propidium iodide and annexin-V FITC staining based FACS analysis (reference value: 0.5 %). In kind it is functional.
Series [2] deals with HL-60. The experiment in a line: Induction of apoptosis in human HL-60 cells assessed as cleavage of caspase-3 at 0.5 to 8 uM after 24 hrs Western blot analysis. In kind it is functional, cell-based. To be noted: dose 0.5-8 µM. In a few lines: (§1)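 HL-60 cells were treated for 24 h at the indicated concentrations, then analysed by Western blot. Blots were probed for cleavage of PARP and caspase-3, -8 and -9. Ac-H3, Ac-α-tubulin and β-actin were also detected, with β-actin as the loading reference.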
For orientation: A western blot detects proteins with antibodies after separation by electrophoresis.

A further series deals with MCF7. The experiment in a line: Antiproliferative activity against human MCF7 cells assessed as cell growth inhibition incubated for 96 hrs by MTT assay. It is filed as functional. In general terms: Tetrazolium assays rely on reduction of a dye to a coloured formazan, in cell work by metabolically active cells.
The subject of series [3] is HL-60. The experiment in a line: Induction of apoptosis in human HL-60 cells assessed as cleavage of PARP at 0.5 to 8 uM after 24 hrs Western blot analysis. To be noted: dose 0.5-8 µM. It is filed as functional, cell-based. In a few lines: as §1
A short description of series [4]: Toxicity in mouse LL/2 cells inoculated C57BL/6J mouse assessed as effect on body weight by measuring initial body weight at 25 mg/kg, ip administered for 12 days measured for every 2 days (reference value: 18.4 +/- 0.4 g). In kind it is organism-based. Particulars: in vivo, 288 h, time 12 day.
In series [5] the target is T1, Protein deacetylase HDAC6 (Homo sapiens, UniProt Q9UBN7).
T1 sequence (Q9UBN7 whole entry): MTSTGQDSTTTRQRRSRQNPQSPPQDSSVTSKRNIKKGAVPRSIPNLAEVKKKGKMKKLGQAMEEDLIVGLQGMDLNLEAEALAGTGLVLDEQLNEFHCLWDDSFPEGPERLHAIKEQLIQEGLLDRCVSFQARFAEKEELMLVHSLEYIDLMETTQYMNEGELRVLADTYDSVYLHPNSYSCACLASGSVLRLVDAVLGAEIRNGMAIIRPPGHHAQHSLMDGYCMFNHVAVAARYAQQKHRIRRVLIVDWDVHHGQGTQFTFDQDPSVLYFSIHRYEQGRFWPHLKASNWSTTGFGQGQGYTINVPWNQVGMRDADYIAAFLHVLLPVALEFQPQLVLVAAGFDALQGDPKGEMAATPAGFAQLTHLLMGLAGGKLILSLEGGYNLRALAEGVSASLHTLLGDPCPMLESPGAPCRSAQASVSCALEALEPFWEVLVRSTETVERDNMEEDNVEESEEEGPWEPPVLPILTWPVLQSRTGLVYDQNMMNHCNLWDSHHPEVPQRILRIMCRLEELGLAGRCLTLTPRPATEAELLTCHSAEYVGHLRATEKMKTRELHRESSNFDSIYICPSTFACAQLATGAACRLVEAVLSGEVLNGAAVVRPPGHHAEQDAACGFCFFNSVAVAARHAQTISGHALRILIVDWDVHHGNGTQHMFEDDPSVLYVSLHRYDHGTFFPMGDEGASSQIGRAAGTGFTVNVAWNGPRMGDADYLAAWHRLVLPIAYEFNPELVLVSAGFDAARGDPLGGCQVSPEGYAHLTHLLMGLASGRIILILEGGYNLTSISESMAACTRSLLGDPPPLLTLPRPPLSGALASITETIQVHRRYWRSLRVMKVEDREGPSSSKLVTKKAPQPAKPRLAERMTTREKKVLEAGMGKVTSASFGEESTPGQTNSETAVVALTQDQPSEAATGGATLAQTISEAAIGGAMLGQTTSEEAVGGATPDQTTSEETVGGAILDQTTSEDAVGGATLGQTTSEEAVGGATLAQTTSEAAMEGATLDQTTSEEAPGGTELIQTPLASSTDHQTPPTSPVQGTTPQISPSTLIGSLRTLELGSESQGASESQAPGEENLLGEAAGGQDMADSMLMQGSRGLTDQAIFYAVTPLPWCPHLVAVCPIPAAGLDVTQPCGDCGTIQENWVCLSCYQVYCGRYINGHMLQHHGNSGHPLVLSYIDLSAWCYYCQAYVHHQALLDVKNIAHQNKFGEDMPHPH
The experiment in a line: Inhibition of recombinant full length C-terminal FLAG-tagged human HDAC6 expressed in baculovirus infected Sf9 cells using Boc-Lys(Ac)-AMC as substrate preincubated for 15 mins followed by substrate addition and measured after 60 mins by fluorescence based assay.

The next series relates to A549. The experiment in a line: Antiproliferative activity against human A549 cells assessed as cell growth inhibition incubated for 96 hrs by MTT assay. In kind it is functional.
The nature of series [6]: Toxicity in mouse LL/2 cells inoculated C57BL/6J mouse assessed as effect on body weight by measuring end body weight at 25 mg/kg, ip administered for 12 days and measured for every 2 days (reference value: 18.1 +/- 0.2 g). To be noted: in vivo, 288 h, time 12 day. In kind it is organism-based.
The target in the next series is Histone deacetylase 1 (Homo sapiens, UniProt Q13547). The experiment in a line: Inhibition of recombinant full length C-terminal FLAG/His-tagged human HDAC1 expressed in baculovirus infected Sf9 cells using Boc-Lys(Ac)-AMC as substrate preincubated for 15 mins followed by substrate addition and measured after 60 mins by fluorescence based assay.
Histone deacetylase 1, sequence (Q13547 whole entry): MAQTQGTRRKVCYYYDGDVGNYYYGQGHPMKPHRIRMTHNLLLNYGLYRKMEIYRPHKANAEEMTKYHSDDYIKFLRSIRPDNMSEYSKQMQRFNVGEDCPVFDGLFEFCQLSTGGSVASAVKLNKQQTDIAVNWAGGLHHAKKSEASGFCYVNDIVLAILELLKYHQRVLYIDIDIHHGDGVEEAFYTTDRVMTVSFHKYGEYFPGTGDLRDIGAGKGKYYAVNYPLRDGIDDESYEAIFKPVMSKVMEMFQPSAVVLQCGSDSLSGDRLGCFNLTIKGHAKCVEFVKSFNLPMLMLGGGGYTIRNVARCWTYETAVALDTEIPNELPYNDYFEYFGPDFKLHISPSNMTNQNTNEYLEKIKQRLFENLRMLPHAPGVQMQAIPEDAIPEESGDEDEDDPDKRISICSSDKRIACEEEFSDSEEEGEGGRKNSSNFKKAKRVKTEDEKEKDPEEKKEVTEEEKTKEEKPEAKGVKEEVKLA
Series [7] can be described thus: Antiproliferative activity against mouse LL/2 cells assessed as cell growth inhibition incubated for 96 hrs by MTT assay. In kind it is functional, Lewis lung carcinoma.
In series [8] the target is T2, Histone deacetylase 2 (Homo sapiens, UniProt Q92769). The experiment in a line: Inhibition of recombinant full length C-terminal FLAG-tagged human HDAC2 expressed in baculovirus infected Sf9 cells using Boc-Lys(Ac)-AMC as substrate preincubated for 15 mins followed by substrate addition and measured after 60 mins by fluorescence based assay.
T2 sequence (Q92769 whole entry): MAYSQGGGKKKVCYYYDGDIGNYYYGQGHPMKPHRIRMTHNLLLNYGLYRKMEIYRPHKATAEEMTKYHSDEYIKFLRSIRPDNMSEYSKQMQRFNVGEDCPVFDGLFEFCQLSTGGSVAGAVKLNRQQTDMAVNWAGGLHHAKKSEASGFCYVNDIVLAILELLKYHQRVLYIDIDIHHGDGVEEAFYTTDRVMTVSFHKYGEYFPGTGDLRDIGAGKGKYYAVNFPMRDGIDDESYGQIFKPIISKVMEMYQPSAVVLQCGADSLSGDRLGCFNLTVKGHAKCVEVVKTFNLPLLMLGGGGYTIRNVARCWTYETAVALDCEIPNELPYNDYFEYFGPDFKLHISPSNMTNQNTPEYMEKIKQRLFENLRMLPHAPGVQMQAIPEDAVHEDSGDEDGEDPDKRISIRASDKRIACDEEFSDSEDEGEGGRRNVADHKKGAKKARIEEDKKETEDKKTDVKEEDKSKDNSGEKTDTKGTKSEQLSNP
Series [9] in a line: Antitumor activity against mouse LL/2 cells inoculated in C57BL/6J mouse assessed as reduction of tumor weight at 25 mg/kg, ip administered for 12 days measured at day 14 (reference value: 0.98 +/- 0.07 g). In kind it is functional, Lewis lung carcinoma. To be noted: time 12 day.
Series [10] has as its system HL-60. The experiment in a line: Induction of apoptosis in human HL-60 cells assessed as cleavage of caspase-8 at 0.5 to 8 uM after 24 hrs Western blot analysis. It is filed as functional, cell-based. To be noted: dose 0.5-8 µM. In a few lines: as §1
Another series deals with HCT-116. The experiment in a line: Antiproliferative activity against human HCT-116 cells assessed as cell growth inhibition incubated for 96 hrs by MTT assay. In kind it is functional.
For series [11], the system named is HL-60. The experiment in a line: Growth inhibition of human HL-60 cells after 72 hrs by trypan blue dye based assay. To be noted: for GI50: Homo sapiens, HL-60. In kind it is functional. In a few lines:
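HL-60 leukemia cells were exposed to compound for 72 h. Growth inhibition is reported as IG50 (half the growth inhibition concentration), as means plus SD of three independent experiments.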

For series [12], the target named is T2, Histone deacetylase 2. The experiment in a line: Inhibition of HDAC2 in human HL-60 cells assessed as increase in Ac-H3 level at 0.5 to 8 uM incubated for 24 hrs by Western blot analysis. It is filed as cell-based. Particulars: dose 0.5-8 µM. In a few lines: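 Compound given to HL-60 cells for 24 h at the stated concentrations, then lysed. Acetyl-histone H3 and acetyl-α-tubulin levels were read by Western blot, with total H3, α-tubulin or β-actin as references.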

Series [13] has as its target Histone deacetylase 3/Nuclear receptor corepressor 2 (HDAC3/NCoR2) (Homo sapiens, UniProt O15379). The experiment in a line: Inhibition of C-terminal His-tagged recombinant human HDAC3 (1 to 428 residues)/N-terminal GST-tagged recombinant human NCoR2 (395 to 489 residues) co-expressed in baculovirus infected Sf9 cells using Boc-Lys(Ac)-AMC as substrate preincubated for 15 mins followed by substrate addition and measured after 60 mins by fluorescence based assay.

Series [14] can be described thus: Antitumor activity against mouse LL/2 cells inoculated in C57BL/6J mouse assessed as tumor growth inhibition at 25 mg/kg, ip administered for 12 days. It is filed as functional, Lewis lung carcinoma. The arrangement: scale not given: the % may be the effect or the level left. To be noted: time 12 day.

Histone deacetylase 3/Nuclear receptor corepressor 2 (HDAC3/NCoR2), sequence (O15379 whole entry, the tested form may be a part): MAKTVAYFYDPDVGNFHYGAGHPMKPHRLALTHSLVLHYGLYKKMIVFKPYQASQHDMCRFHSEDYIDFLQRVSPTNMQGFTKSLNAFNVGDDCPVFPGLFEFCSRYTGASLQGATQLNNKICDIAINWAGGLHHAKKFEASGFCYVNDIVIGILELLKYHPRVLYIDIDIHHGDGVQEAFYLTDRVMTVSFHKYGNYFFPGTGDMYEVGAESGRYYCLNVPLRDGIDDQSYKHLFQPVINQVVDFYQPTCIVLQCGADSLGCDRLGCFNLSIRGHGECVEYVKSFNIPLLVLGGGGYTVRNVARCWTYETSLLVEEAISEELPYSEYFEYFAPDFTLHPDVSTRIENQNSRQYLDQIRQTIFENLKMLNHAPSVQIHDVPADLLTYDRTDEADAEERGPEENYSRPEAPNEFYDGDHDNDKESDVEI
Histone deacetylase 3/Nuclear receptor corepressor 2 (HDAC3/NCoR2), sequence (Q9Y618 whole entry, further chain, the tested form may be a part): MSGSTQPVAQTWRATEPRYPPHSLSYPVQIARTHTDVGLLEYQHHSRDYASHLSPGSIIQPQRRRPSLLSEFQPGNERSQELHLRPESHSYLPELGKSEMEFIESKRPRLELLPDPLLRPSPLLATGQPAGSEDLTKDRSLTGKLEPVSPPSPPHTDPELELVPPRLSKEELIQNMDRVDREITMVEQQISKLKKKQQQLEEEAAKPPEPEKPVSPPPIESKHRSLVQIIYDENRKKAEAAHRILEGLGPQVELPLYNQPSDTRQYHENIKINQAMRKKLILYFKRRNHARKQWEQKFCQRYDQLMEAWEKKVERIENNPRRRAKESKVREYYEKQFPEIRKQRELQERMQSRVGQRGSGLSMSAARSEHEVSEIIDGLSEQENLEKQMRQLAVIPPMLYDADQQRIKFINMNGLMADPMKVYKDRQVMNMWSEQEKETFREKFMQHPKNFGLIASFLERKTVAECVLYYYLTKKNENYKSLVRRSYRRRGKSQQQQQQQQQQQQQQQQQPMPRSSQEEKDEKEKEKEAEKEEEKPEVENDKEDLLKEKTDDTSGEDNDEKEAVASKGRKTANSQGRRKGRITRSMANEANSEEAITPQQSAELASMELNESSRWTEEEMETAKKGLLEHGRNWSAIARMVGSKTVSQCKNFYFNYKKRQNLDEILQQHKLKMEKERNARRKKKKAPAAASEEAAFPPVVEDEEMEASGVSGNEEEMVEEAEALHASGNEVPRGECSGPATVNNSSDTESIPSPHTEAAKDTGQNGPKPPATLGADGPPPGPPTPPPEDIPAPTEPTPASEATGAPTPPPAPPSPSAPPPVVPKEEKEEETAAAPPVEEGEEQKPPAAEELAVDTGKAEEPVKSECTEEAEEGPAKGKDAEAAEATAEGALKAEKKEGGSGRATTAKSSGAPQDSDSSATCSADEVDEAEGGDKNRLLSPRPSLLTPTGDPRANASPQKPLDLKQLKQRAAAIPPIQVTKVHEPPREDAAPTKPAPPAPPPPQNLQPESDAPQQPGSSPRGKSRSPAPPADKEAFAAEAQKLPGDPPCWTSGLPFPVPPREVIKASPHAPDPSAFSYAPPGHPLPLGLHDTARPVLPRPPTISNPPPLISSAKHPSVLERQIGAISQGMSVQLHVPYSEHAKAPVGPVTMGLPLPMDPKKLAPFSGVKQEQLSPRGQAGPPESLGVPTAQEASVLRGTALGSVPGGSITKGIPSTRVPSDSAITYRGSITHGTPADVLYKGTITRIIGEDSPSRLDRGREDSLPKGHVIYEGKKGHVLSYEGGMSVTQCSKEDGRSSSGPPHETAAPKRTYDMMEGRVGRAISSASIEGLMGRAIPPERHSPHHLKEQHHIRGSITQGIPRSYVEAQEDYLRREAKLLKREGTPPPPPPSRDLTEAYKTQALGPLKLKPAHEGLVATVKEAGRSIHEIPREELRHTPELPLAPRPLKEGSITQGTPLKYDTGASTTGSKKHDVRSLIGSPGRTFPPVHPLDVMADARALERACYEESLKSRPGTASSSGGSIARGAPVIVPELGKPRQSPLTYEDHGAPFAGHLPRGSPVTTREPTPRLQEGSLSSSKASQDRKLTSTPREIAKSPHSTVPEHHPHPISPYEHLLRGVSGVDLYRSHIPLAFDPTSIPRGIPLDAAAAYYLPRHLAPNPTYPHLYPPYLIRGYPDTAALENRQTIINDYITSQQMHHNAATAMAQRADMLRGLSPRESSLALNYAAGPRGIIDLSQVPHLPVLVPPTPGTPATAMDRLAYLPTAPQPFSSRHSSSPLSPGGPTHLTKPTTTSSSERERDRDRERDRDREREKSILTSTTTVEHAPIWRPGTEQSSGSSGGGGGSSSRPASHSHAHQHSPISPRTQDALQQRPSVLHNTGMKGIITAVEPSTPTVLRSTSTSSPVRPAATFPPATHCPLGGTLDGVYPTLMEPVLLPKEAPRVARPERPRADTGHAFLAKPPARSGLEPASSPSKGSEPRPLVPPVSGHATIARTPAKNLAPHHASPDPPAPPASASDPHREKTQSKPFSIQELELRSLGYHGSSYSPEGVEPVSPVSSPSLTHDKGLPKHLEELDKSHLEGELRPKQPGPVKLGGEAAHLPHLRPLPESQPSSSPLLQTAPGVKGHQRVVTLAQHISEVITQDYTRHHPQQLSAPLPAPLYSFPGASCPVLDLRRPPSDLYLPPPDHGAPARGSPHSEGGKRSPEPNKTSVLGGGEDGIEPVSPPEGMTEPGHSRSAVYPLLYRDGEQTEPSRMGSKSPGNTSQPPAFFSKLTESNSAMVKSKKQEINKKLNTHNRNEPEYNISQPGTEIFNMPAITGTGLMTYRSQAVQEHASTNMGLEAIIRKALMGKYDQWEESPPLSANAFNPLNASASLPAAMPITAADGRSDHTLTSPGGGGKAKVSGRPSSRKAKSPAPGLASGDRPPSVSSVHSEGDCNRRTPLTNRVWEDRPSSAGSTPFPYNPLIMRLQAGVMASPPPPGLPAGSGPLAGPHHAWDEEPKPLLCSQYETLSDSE

As to `O=C(NCCS)/C(Cc1ccc(O)c(Br)c1)=N/O`, the Activity in the series on HL-60 [1] worked out at 0.3%; in series [4] it was 18.5 g; in series [6], 18.3 g; in series [9], 0.48 g; in [14] it was 55.99%. For the same compound, the outcome with HL-60 [2], in the series with HL-60 [3] and in the series on HL-60 [10] was Active. In addition, the IG50 in the series with MCF7 was determined as 17 µM; with A549, 10.7 µM; in series [7] it was 3.9 µM; in the series on HCT-116, 5.9 µM. Further, the IC50 in series [5] is 0.96 µM; at Histone deacetylase 1, 0.052 µM; on Histone deacetylase 2 [8], 0.21 µM; in [13] it was 0.12 µM. The compound also registered a GI50 with HL-60 [11] of 0.68 µM. Further, the inhibition entry at Histone deacetylase 2 [12] is “Active”.
`O=C(CCNC(=O)/C(Cc1ccc(O)c(Br)c1)=N/O)NO`: the IG50 came out at 1.09 µM with MCF7; 1.1 µM in the series with A549; 5 µM in series [7]; 0.9 µM with HCT-116; 0.57 µM in the series on HL-60 [11]. The Activity in series [4] turned out to be 18.9 g; in series [6] it was 18.4 g; in [9] it was 0.45 g; in series [14] it was 54.68%. Besides, the half-maximal inhibitory concentration (IC50) stood at 0.096 µM in [5], 0.018 µM at Histone deacetylase 1, 0.033 µM on Histone deacetylase 2 [8] and 0.02 µM in series [13].
Consider `O=C(NCCSSCCNC(=O)/C(Cc1ccc(O)c(Br)c1)=N/O)/C(Cc1ccc(O)c(Br)c1)=N/O` [PSAMMAPLIN A], for which the Activity in the series with HL-60 [1] worked out at 3.9%; in series [4] it was 18.2 g; in series [6], 18.4 g; in [9], 0.34 g; in series [14], 66.04%. Besides, the outcome in the series on HL-60 [2], in the series with HL-60 [3] and with HL-60 [10] was Active. Also, the IG50 with MCF7 turned out to be 4.14 µM; in the series with A549 it was 2.9 µM; in series [7] it was 2.64 µM; with HCT-116, 2.3 µM. Besides, the half-maximal inhibitory concentration (IC50) in series [5] came to 0.311 µM; on Histone deacetylase 1 it was 0.008 µM; at Histone deacetylase 2 [8], 0.033 µM; in [13] it was 0.0124 µM. In the series with HL-60 [11], this compound registered a GI50 of 0.37 µM. The inhibition entry at Histone deacetylase 2 [12] is “Active”.
